# Measurements: the M2OR odorant receptor database
# How the values were obtained:
# Settings in all cases: stereoisomer not certain
# UniProt Q924H8 = molecular target: T1, UniProt Q924H8
# T1 sequence (whole entry): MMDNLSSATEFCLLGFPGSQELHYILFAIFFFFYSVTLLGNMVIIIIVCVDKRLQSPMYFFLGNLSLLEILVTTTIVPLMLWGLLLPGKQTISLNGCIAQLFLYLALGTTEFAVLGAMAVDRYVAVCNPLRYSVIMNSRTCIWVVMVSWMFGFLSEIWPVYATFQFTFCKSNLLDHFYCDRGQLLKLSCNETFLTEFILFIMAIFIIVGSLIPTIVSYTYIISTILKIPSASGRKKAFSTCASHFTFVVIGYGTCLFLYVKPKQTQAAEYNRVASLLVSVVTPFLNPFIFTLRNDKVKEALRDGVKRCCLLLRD
# Method in brief: (§1)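 Each entry records the cell line, G-protein, co-transfected protein and tags used. Methods varied with the source, often transient luciferase assays in mammalian cell lines. A receptor–molecule pair is called responsive (active) if the original authors judged its signal statistically different from baseline and non-responsive (inactive) otherwise.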
# UniProt Q920P2 = molecular target: T2, UniProt Q920P2
# T2 sequence (whole entry): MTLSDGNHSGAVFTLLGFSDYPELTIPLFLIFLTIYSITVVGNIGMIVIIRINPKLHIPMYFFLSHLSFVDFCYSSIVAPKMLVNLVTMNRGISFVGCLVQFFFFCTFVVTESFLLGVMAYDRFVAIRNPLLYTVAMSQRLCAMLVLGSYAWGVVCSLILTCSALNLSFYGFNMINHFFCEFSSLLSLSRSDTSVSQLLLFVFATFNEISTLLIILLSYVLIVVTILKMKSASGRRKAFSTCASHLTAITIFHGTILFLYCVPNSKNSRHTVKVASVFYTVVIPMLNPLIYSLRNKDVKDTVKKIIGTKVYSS
# Method in brief: as §1
# UniProt Q9EPN9 = molecular target: T3, UniProt Q9EPN9
# T3 sequence (whole entry): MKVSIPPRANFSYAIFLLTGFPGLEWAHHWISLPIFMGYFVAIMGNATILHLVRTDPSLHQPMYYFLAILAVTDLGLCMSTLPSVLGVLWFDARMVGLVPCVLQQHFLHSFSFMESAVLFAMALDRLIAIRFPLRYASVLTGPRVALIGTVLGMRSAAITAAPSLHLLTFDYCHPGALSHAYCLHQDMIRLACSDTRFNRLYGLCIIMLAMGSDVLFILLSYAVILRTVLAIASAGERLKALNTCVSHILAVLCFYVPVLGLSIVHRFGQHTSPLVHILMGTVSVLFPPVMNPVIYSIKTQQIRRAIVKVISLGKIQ
# Method in brief: as §1
# UniProt Q9R0K2 = molecular target: UniProt Q9R0K2
# Chain of UniProt Q9R0K2 (Q9R0K2 as listed by the source): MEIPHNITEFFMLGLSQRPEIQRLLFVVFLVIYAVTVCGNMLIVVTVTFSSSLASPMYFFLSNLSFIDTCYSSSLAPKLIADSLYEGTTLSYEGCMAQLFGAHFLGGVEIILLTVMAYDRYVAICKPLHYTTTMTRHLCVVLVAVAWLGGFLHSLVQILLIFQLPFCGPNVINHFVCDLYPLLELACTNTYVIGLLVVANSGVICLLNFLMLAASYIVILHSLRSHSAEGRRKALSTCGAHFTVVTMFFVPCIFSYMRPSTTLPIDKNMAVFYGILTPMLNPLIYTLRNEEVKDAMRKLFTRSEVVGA
# Method in brief: as §1
# UniProt Q9WU86 = molecular target: T4, UniProt Q9WU86
# T4 sequence (whole entry): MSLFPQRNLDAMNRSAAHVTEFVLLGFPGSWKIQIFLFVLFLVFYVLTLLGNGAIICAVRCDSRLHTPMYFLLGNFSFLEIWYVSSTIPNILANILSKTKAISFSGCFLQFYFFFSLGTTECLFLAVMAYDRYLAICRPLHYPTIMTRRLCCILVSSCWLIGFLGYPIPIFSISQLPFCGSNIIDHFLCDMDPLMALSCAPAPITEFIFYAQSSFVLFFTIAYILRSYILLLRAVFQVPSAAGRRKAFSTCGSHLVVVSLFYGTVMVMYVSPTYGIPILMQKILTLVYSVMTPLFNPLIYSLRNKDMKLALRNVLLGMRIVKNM
# Method in brief: as §1
# UniProt Q9WVD9 = molecular target: UniProt Q9WVD9
# Chain of UniProt Q9WVD9 (Q9WVD9 as listed by the source): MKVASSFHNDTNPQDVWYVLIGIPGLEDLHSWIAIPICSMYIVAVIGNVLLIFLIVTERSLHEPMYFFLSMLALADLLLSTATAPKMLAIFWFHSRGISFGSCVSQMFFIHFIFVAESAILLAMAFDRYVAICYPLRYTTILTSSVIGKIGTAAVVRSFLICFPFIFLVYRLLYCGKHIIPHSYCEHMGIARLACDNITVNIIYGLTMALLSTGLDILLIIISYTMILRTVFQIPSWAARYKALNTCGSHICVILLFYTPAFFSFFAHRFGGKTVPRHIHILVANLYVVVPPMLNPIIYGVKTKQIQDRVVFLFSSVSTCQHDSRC
# Method in brief: as §1
# UniProt Q9WVN5 = molecular target: T5, UniProt Q9WVN5
# T5 sequence (whole entry): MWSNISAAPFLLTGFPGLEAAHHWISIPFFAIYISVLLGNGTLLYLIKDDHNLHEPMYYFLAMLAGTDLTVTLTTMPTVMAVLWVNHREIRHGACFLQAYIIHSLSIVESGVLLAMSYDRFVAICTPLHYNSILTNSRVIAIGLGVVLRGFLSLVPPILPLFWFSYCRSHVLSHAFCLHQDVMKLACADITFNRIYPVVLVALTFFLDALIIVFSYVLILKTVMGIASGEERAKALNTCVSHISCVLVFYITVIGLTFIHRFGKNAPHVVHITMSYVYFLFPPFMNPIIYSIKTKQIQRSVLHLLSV
# Method in brief: as §1
# UniProt Q9EQB5 = molecular target: UniProt Q9EQB5
# Chain of UniProt Q9EQB5 (Q9EQB5 as listed by the source): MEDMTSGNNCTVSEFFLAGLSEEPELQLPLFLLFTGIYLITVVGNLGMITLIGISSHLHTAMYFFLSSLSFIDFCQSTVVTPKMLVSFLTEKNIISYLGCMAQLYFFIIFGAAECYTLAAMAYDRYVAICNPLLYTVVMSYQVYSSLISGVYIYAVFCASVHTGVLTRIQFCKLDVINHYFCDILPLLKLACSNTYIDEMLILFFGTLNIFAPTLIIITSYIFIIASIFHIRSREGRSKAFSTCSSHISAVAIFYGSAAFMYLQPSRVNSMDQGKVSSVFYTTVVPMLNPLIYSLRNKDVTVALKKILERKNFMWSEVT
# Method in brief: as §1
smiles,measurement,setting,value
CC1CC=CCCCCCCCCCC(=O)C1 (stereo not given),odorant receptor agonist call,UniProt Q924H8,active
COc1cc(C(=O)O)ccc1O,odorant receptor agonist call,UniProt Q920P2,inactive
same,odorant receptor agonist call,UniProt Q924H8,inactive
same,odorant receptor agonist call,UniProt Q9EPN9,inactive
same,odorant receptor agonist call,UniProt Q9R0K2,inactive
same,odorant receptor agonist call,UniProt Q9WU86,inactive
same,odorant receptor agonist call,UniProt Q9WVD9,inactive
same,odorant receptor agonist call,UniProt Q9WVN5,inactive
CCCCCCC=CC=O,odorant receptor agonist call,UniProt Q924H8,inactive
CC(C)=CCCC(C)=CCO,odorant receptor agonist call,UniProt Q920P2,inactive
same,odorant receptor agonist call,UniProt Q924H8,inactive
same,odorant receptor agonist call,UniProt Q9EPN9,inactive
same,odorant receptor agonist call,UniProt Q9R0K2,active
same,odorant receptor agonist call,UniProt Q9WU86,inactive
same,odorant receptor agonist call,UniProt Q9WVD9,inactive
same,odorant receptor agonist call,UniProt Q9WVN5,inactive
CC(C=O)Cc1ccc(C(C)(C)C)cc1 (stereo not given),odorant receptor agonist call,UniProt Q920P2,inactive
CCCC(C)C(=O)OCC (stereo not given),odorant receptor agonist call,UniProt Q924H8,inactive
COc1cnccn1,odorant receptor agonist call,UniProt Q924H8,inactive
CCCCCCCCCCOC(C)=O,odorant receptor agonist call,UniProt Q924H8,inactive
CC(C)=C1CCC(C)CC1=O (stereo not given),odorant receptor agonist call,UniProt Q924H8,inactive
CCc1ccccc1O,odorant receptor agonist call,UniProt Q924H8,inactive
CC=C(C)C=O,odorant receptor agonist call,UniProt Q924H8,inactive
OCC=Cc1ccccc1,odorant receptor agonist call,UniProt Q924H8,inactive
CSSCc1ccco1,odorant receptor agonist call,UniProt Q924H8,inactive
COc1nccnc1C(C)C,odorant receptor agonist call,UniProt Q924H8,inactive
CC(C)=CCCC(C)=CCOC(=O)C(C)C,odorant receptor agonist call,UniProt Q924H8,inactive
CCCCCCCCOC=O,odorant receptor agonist call,UniProt Q924H8,inactive
C=C(C)C1CC=C(C)CC1 (stereo not given),odorant receptor agonist call,UniProt Q924H8,inactive
Cc1ccc(C(C)C)c(O)c1,odorant receptor agonist call,UniProt Q924H8,inactive
c1ccccc1,odorant receptor agonist call,UniProt Q920P2,inactive
same,odorant receptor agonist call,UniProt Q924H8,inactive
same,odorant receptor agonist call,UniProt Q9EPN9,inactive
same,odorant receptor agonist call,UniProt Q9R0K2,inactive
same,odorant receptor agonist call,UniProt Q9WU86,inactive
same,odorant receptor agonist call,UniProt Q9WVD9,inactive
same,odorant receptor agonist call,UniProt Q9WVN5,inactive
CCCCCCC(=O)OCCCC,odorant receptor agonist call,UniProt Q924H8,inactive
CNc1ccccc1C(=O)OC,odorant receptor agonist call,UniProt Q924H8,inactive
CC1CCC(C(C)C)C(=O)C1 (stereo not given),odorant receptor agonist call,UniProt Q924H8,inactive
CCCCCOC(=O)CCC,odorant receptor agonist call,UniProt Q924H8,inactive
CC(=O)OC1(C)CCC23CC1C(C)(C)C2CCC3C (stereo not given),odorant receptor agonist call,UniProt Q924H8,active
COc1cc(C=O)cc(OC)c1O,odorant receptor agonist call,UniProt Q920P2,inactive
CC(=O)OCCc1ccccc1,odorant receptor agonist call,UniProt Q924H8,inactive
CCCO,odorant receptor agonist call,UniProt Q924H8,inactive
C=C(C)C1CCC2(C)OC2C1 (stereo not given),odorant receptor agonist call,UniProt Q924H8,inactive
Cc1ccccc1OC(=O)C(C)C,odorant receptor agonist call,UniProt Q924H8,inactive
C=C1C2CCC(C2)C1(C)C (stereo not given),odorant receptor agonist call,UniProt Q924H8,inactive
CCCCCCCCC=CC=O,odorant receptor agonist call,UniProt Q924H8,inactive
CCC(C)O (stereo not given),odorant receptor agonist call,UniProt Q924H8,inactive
CCN(CC)CC,odorant receptor agonist call,UniProt Q924H8,inactive
CCC(C)c1nccnc1OC (stereo not given),odorant receptor agonist call,UniProt Q924H8,inactive
C1CCOC1,odorant receptor agonist call,UniProt Q924H8,inactive
CSSSC,odorant receptor agonist call,UniProt Q924H8,inactive
CC1CCCCCCCCCCCCC(=O)C1 (stereo not given),odorant receptor agonist call,UniProt Q9EQB5,inactive
